The record followed here is ChEMBL document CHEMBL1255277, “Acinetobacter radioresistens as a silent source of carbapenem resistance for Acinetobacter spp” (2008).

In brackets after ≈: the same amount, converted by molar mass. Activity calls are given as the source filed them. No cut-off for these calls is given here.

The subject of assay [1] is Acinetobacter baumannii. Nature of the assay: Activity of beta lactamase OXA23 in Acinetobacter baumannii Ab13 assessed as compound hydrolysis rate per mg of protein by spectrophotometry. The procedure, abridged:
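Crude culture extract (enzyme source) of the strain; hydrolysis followed by UV spectrophotometry with 100 μM benzylpenicillin or imipenem as substrate; rate expressed as U/mg of protein.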

The subject of assay [2] is Acinetobacter radioresistens. Description: Antimicrobial activity against Acinetobacter radioresistens isolates by Etest. The format is functional. In outline: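 MICs determined by Etest on Mueller-Hinton agar at 37°C; strains previously grown overnight at 37°C on Mueller-Hinton agar plates.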
Assay [3] deals with Escherichia coli. Description: Antimicrobial activity against Escherichia coli TOP10 harboring Beta-lactamase OXA-103 by Etest. The format is functional. In outline:
(§1)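 MIC read by Etest on Mueller-Hinton agar at 37°C. Test strains were E. coli TOP10 and TOP10 recombinants carrying cloned OXA-23-like oxacillinase genes. Recombinant clones had been selected on kanamycin (30 μg/ml) plus amoxicillin (30 μg/ml), and cloned inserts were confirmed by double-strand sequencing.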

For assay [4], the system named is Escherichia coli. Description: Antimicrobial activity against Escherichia coli TOP10 by Etest. It counts as functional. The procedure, abridged:
as §1

For assay [5], the system named is Escherichia coli. Description: Antimicrobial activity against Escherichia coli TOP10 harboring Beta-lactamase OXA-102 by Etest. The format is functional. In outline:
as §1

For assay [6], the system named is Escherichia coli. Nature of the assay: Antimicrobial activity against Escherichia coli TOP10 harboring Beta-lactamase OXA-23 by Etest. It counts as functional. The procedure, abridged: as §1
The subject of assay [7] is Escherichia coli. Description: Antimicrobial activity against Escherichia coli TOP10 harboring Beta-lactamase OXA-105 by Etest. It counts as functional. In outline:
as §1

Turning to `CC1(C)S[C@@H]2[C@H](NC(=O)Cc3ccccc3)C(=O)N2[C@H]1C(=O)O`, the Activity in assay [1] was found to be 5 U.

Usually MIC stands for the lowest concentration found to suppress growth. High values mean a need for much substance, low ones inhibition by little substance. Regarding `C[C@@H](O)[C@H]1C(=O)N2C(C(=O)O)=C(S[C@@H]3CN[C@H](C(=O)Nc4cccc(C(=O)O)c4)C3)[C@H](C)[C@H]12` [ERTAPENEM], in assay [2], the “growth inhibition (GI)” value was “Active”. Further, the MIC was found to be 0.125 µg/mL (≈ 0.263 µM) in assay [3]; 0.004 µg/mL (≈ 0.00841 µM) in assay [4]; 0.125 µg/mL (≈ 0.263 µM) in assay [5]; 0.012 µg/mL (≈ 0.0252 µM) in assay [6]; 0.125 µg/mL (≈ 0.263 µM) in assay [7].

As for `C[C@@H](O)[C@H]1C(=O)N2C(C(=O)O)=C(SCCNC=N)C[C@H]12` [IMIPENEM ANHYDROUS], the “growth inhibition (GI)” value in assay [2] was “Active”. Further, in assay [1], the Activity is 0.2 U. In addition, the minimum inhibitory concentration (MIC) in assay [3] worked out at 1 µg/mL (≈ 3.34 µM); in assay [4] it was 0.125 µg/mL (≈ 0.418 µM); in assay [5] it was 1 µg/mL (≈ 3.34 µM); in assay [6], 1 µg/mL (≈ 3.34 µM); in assay [7] it was 1 µg/mL (≈ 3.34 µM).

Regarding `C[C@@H](O)[C@H]1C(=O)N2C(C(=O)O)=C(S[C@@H]3CN[C@H](C(=O)N(C)C)C3)[C@H](C)[C@H]12` [MEROPENEM], the “growth inhibition (GI)” value in assay [2] is “Active”. Also, the minimal inhibitory concentration (MIC) in assay [3] worked out at 0.094 µg/mL (≈ 0.245 µM); in assay [4], 0.047 µg/mL (≈ 0.123 µM); in assay [5], 0.094 µg/mL (≈ 0.245 µM); in assay [6] it was 0.047 µg/mL (≈ 0.123 µM); in assay [7], 0.094 µg/mL (≈ 0.245 µM).
